Only some compounds are listed: those with a hit (about 2.9% of all), similar ones and a draw of the others.
CAL PDZ FP-1: human CAL PDZ-peptide interaction inhibition. Q9HD26. purified CAL PDZ, TMR-peptide fluorescence polarization, 1 h. inhibition, % at 20 µM. 330,000 compounds, 0.02% hits;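 active = highest replicate inhibition of at least 40%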;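 also: plate controls were DMSO neutral control wells for no effect and unlabeled competitor peptide control wells for full effect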
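Material – purified CerCALP PDZ construct · Detection – FP readout, S and P plane fluorescence · Measure – percent inhibition from loss of millipolarization · Controls – unlabelled peptide for full inhibition, DMSO wells as neutral · Probe or stimulus – TMR-labelled reporter peptide T*-PRC34 bound in PDZ groove · Times – 1 h at RT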
CAL PDZ FP-2: CAL PDZ (human) peptide binding inhibition | purified CAL PDZ, TMR-peptide fluorescence polarization, 1 h | Q9HD26 | inhibition, % at 24.9 µM | 300,000 compounds, 0.92% hits;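 active = mean inhibition of at least 30% with at least half of replicates also reaching 30%; inconclusive = no clear call, values can overlap the other calls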;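 also: 0% = DMSO neutral control and 100% = excess unlabeled competitor peptide PRC23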
S100A4 inh HTS: inhibitors of human S100A4 binding to myosin IIA peptide; 360,000 compounds, 0.14% hits; inhibition, % at 10.7 µM; S100A4/TAMRA-MyoIIA peptide fluorescence polarization;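 active = mean inhibition of at least 70% across replicates, with every replicate also reaching that level; inconclusive = mean inhibition reaches 70% but some replicates fall short; inactive = mean inhibition below 70%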
Target sequence (P26447 whole entry, looked up): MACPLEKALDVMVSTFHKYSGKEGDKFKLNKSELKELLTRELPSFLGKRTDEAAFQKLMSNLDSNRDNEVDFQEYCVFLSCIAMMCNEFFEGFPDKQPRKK
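Test system: S100A4 monomer protein; Medium: HEPES pH 7.2 with CaCl2, KCl, NaCl, DTT, Triton; Probe or stimulus: TAMRA-labelled myosin IIA heavy-chain peptide probe, 5 nM; Doses: one dose per compound; Times: polarization read 5 min after assay mix addition, stable 5–60 min; Benchmarks: neutral control DMSO, positive control TFP.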
ERAP1 HTS inh: ERAP1 (human) enzyme inhibition. 340,000 compounds, 0.15% hits. Q9NZ08. recombinant ERAP1, Leu-AMC fluorescence, 60 min. inhibition, % at 10.7 µM;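 active = mean replicate inhibition of at least 30%, or all replicates individually reaching that 30% level; inactive = mean below 30% and not every replicate reaching it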;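 also: 0% = neutral control wells and 100% = L-leucinethiol positive control wells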
DENV2 CPE rescue: inhibitors of DENV2 cytopathic effect | 350,000 compounds, 1.7% hits | AID 651640 | CPE inhibition, % at 9.99 µM | DENV2-infected cells, cytopathic effect rescue, plate reader; in the data active = CPE inhibition above about 20%, passing the limit was not always enough; inconclusive = no clear call, values can overlap the other calls; tested in BHK-21 cells;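 also: 0% = median of neutral control wells and 100% = median of positive control wells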
SIRT5 block: inhibitors of human sirtuin-5 desuccinylase. Q9NXA8. Purified SirT5, succinyl-peptide AMC, trypsin-coupled fluorescence. inhibition, % at 15 µM. 330,000 compounds, 1.1% hits; in the data active = inhibition above about 15%; inconclusive = no clear call, values can overlap the other calls
Target sequence (Q9NXA8 whole entry, looked up): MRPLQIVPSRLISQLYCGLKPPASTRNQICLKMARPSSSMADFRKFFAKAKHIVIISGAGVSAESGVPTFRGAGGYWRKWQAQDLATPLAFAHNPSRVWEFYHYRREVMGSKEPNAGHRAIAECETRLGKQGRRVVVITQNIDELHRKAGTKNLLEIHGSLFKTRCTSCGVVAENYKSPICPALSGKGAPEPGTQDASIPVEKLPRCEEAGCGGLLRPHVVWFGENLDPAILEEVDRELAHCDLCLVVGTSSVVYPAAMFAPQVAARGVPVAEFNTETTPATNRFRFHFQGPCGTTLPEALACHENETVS
The depositor's hits bear a star; ? = inconclusive; · = not tested or not shown; + = active, no number; ! = a repeat was not active.

SMILES | CAL PDZ FP-1 | CAL PDZ FP-2 | S100A4 inh HTS | ERAP1 HTS inh | DENV2 CPE rescue | SIRT5 block
CO[C@H]1CN(C)C(=O)c2cc(NS(=O)(=O)c3ccccc3)ccc2OC[C@H](C)N(Cc2ccccn2)C[C@H]1C | · | · | 10 | 0 | -8 | 7
C[C@H]1CN([C@@H](C)CO)C(=O)c2cc(N(C)C)ccc2O[C@H]1CN(C)C(=O)NC1CCCCC1 | · | · | 10 | -1 | 6 | -2
CCOCCCNC(=O)CN1C(=O)/C(=C/c2ccccc2C)Sc2ccccc21 | -1 | 31* | -9 | 0 | 1 | -3
O=C1CCCC/C1=C\Nc1ccc(C(=O)O)c(O)c1 | -1 | -1 | 5 | -3 | 1 | 23*
COc1ccc(C#Cc2ccc([C@H]3[C@@H](CO)N4CCCCN(C(=O)Nc5ccc(F)cc5)C[C@H]34)cc2)cc1 | · | · | 7 | 0 | 31* | 5
CCOc1ccc(NC(=O)CN(C)S(=O)(=O)c2cccs2)cc1 | -1 | 59* | · | · | · | ·
COc1ccccc1CNC(=O)C1CCC(CNS(=O)(=O)c2ccc(F)cc2)CC1 (centres undefined) | 0 | -3 | 3 | -2 | 3 | 21*
Cc1ccc(S(=O)(=O)N(C)C[C@H]2OCCCC[C@@H](C)Oc3ccc(NC(=O)Nc4ccc(C(F)(F)F)cc4)cc3C(=O)N([C@@H](C)CO)C[C@H]2C)cc1 | · | · | 8 | 4 | 24* | 1
Cc1ccc(Cc2c(-c3ccc(Br)cc3)nc3cc(C)ccn23)cc1 | · | · | 13 | 1 | 6 | 28*
C[C@H](CO)N1C[C@H](C)[C@H](CN(C)S(=O)(=O)c2ccc(Oc3ccccc3)cc2)OCc2cn(nn2)CCCC1=O | · | · | 14 | -1 | 22* | 1
C[C@@H]1CN([C@H](C)CO)C(=O)c2cc(NS(=O)(=O)c3ccccc3)ccc2O[C@@H]1CN(C)Cc1ccc(Oc2ccccc2)cc1 | · | · | 1 | -2 | 19 | 17*
COc1ccc(S(=O)(=O)Nc2ccc3c(c2)C(=O)N([C@@H](C)CO)C[C@H](C)[C@H](CN(C)C(=O)Nc2ccccc2)OCCCC[C@H](C)O3)cc1 | · | · | · | · | 5 | ·
CC(=O)Nc1sc2c(c1C(N)=O)CCC2 | · | 68* | · | · | · | ·
CC1CCN(C(=O)COC(=O)c2cc3ccccc3oc2=O)CC1 | 0 | 2 | -3 | 0 | 54* | ·
O=C(COC(=O)Cc1ccc(Cl)cc1)NCc1ccc2c(c1)OCO2 | -2 | -2 | 1 | -2 | 3 | -1
COc1cccc(N2CCc3c(C)nc4ccc(Cl)cc4c32)c1 | -4 | -4 | 12 | -1 | 41* | 4
O=C1c2ccccc2[C@@H]2C[C@@H](O)[C@H](Nc3cccc4ccccc34)CCN12 | 2 | -3 | -3 | 3 | 26* | -1
C=CCOC(=O)C1=C[C@@H](C2CCCCC2)C[C@@H](OCc2ccc(CO)cc2)O1 | -1 | -2 | 2 | -3 | 48* | 0
C[C@@H]1CN([C@H](C)CO)C(=O)c2cc(NC(=O)CCC(F)(F)F)ccc2O[C@H]1CN(C)Cc1ccc(Oc2ccccc2)cc1 | · | · | -23 | -1 | 4 | 27*
Cc1c(Br)c([N+](=O)[O-])nn1C(C)C(=O)N1CCc2ccccc2C1 (centres undefined) | -1 | · | -20 | -2 | 24* | 4
COc1ccc(NC(=O)N(C)C[C@H]2Oc3c(NC(=O)Nc4ccccc4)cccc3C(=O)N([C@H](C)CO)C[C@H]2C)cc1 | · | · | -3 | -2 | 14 | 7
O=C(CSc1ccc(-c2ccccc2)nn1)N1CCN(c2ccccc2)CC1 | 0 | -2 | -6 | 2 | -13 | 18*
CCCCCCCCCCCCCCCCn1cc[n+](C)c1 | -3 | -3 | -1 | 79* | -21 | 7
C[C@H](CO)N1C[C@H](C)[C@H](CN(C)S(=O)(=O)c2cccs2)OCCCC[C@H](C)Oc2ccc(NS(=O)(=O)c3ccc(F)cc3)cc2C1=O | · | · | -5 | -4 | 31* | 7
OC[C@@H]1[C@@H](c2ccc(-c3ccc(F)cc3)cc2)[C@@H]2CN(Cc3ccccn3)CCCCN12 | · | · | -13 | -1 | 63* | -8
SMILES | CAL PDZ FP-1 | CAL PDZ FP-2 | S100A4 inh HTS | ERAP1 HTS inh | DENV2 CPE rescue | SIRT5 block
COc1cc(OC)cc(-c2c(-c3cccs3)c3cc(-c4ccc(N(C)C)nc4)ccc3n2C)c1 | 1 | 1 | 0 | 8 | 34* | ·
Cc1cccc(-c2ccc([C@@H]3[C@H]4CN(S(=O)(=O)c5cccc(C)c5)CCCCN4[C@H]3CO)cc2)c1 | · | · | 8 | -1 | -2 | 6
Cc1ccccc1NC(=O)c1cnn(-c2ccccc2)c1C | 1 | · | -7 | 5 | -8 | 2
COc1ccc(C(O)(CCC(C)C)C(CN2CCOCC2)c2ccccc2)cc1 (centres undefined) | -3 | -2 | 3 | -8 | -4 | -3
CC(C)NC(=O)COC(=O)c1ccc(NS(=O)(=O)c2ccc3c(c2)OCCO3)cc1 | 1 | -3 | · | · | · | ·
C[C@@H]1CN([C@H](C)CO)C(=O)c2cc(C3=CCCC3)cnc2O[C@@H]1CN(C)S(C)(=O)=O | · | · | -31 | -3 | -4 | -1
C[C@@H]1CN([C@H](C)CO)C(=O)Cc2cc(NS(C)(=O)=O)ccc2O[C@@H]1CN(C)Cc1ccc(Oc2ccccc2)cc1 | · | · | 12 | -1 | 5 | 5
C[C@H]1CN([C@@H](C)CO)C(=O)c2cccc(NC(=O)C3CCOCC3)c2O[C@H]1CN(C)S(=O)(=O)c1ccc(F)cc1 | · | · | 3 | -3 | 16 | -1
N/C(=N\OC(=O)Nc1ccccc1)c1ncc([N+](=O)[O-])s1 | -1 | -5 | -6 | 1 | 33* | ·
O=C1C2C=C(Br)[C@H](C[C@@H]2OCCCCCCO)[C@@]12CO2 | · | · | -3 | 3 | 1 | -3
COc1ccc(NC(=O)N(C)[C@H]2C[C@H]3c4[nH]c5ccccc5c4CCN3C(=O)[C@H]2CO)cc1 | · | · | 0 | -20 | 14 | -2
O=[N+]([O-])c1ccc(N=Nc2c(O)[nH]c3ccc(F)cc23)cc1 | · | 42* | 6 | -1 | 0 | 1
CCN(C(=O)c1ccc2c(SCC(=O)O)c3c(nc2c1)CCC3)c1cc(Cl)ccc1OC | 0 | 101* | -6 | -4 | 50* | 5
O=C(CCN1CCCCC1)NCC[C@H]1CC[C@@H](NC(=O)c2ccc(F)cc2)[C@@H](CO)O1 | · | · | 1 | -1 | -11 | -1
CC(C)NC(=O)Nc1ccc2c(c1)C(=O)N([C@@H](C)CO)C[C@H](C)[C@@H](CN(C)Cc1ccc(-c3ccccc3)cc1)O2 | · | · | 0 | 0 | -1 | 3
COc1cc2c(cc1OC)CN(C(=O)[C@@H]1[C@H]3C(=O)O[C@H](c4ccccc4)[C@H](c4ccccc4)N3[C@H](c3ccc(OCCO)cc3)[C@@]13C(=O)Nc1ccc(C#CCNC(N)=O)cc13)CC2 | · | · | -6 | 2 | 6 | 23*
